In brackets after ≈: the same amount, converted by molar mass.
Columns and labels:
[1] = system: Hepatitis C virus; assay: Antiviral activity against Hepatitis C virus subtype 1b infected in human Huh7 cells assessed as inhibition of viral RNA replication; format: functional, organism-based, Hepacivirus hominis, genotype 1b, Huh-7
Outline: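 Stable subgenomic HCV genotype 1b replicon in Huh-7 cells carrying a modified luciferase reporter. EC50 from duplicate or more determinations. Some inhibitors were also run in a 72 h replicon format, with HCV RNA normalized to total cellular RNA. Cytotoxicity checked as TC50.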

[2] = Inhibition of histidine-tagged HCV NS5Bdelta21 by scintillation proximity assay; parameters: species or system Hepacivirus hominis
Outline: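 Soluble truncated NS5B at 12 nM. Reaction contains 0.01% w/v BSA, with no dodecyl-β-D-maltoside or IGEPAL. Other conditions follow an earlier method. IC50 is the mean of duplicate experiments on two separate weighings.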

[3] = Inhibition of calf thymus DNA-directed RNA polymerase 2; parameters: species or system Bos taurus
[4] = Equilibrium solubility at pH 7.2 with amorphous solid after 24 hrs by shake flask method; format: physicochemical; settings: buffer
[5] = Permeability from apical to basolateral side of the human Caco-2 cells at pH 7.4; format: ADME, cell-based; settings: Caco-2, pH 7.4, read-out: permeability
Outline: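 Caco-2 permeability measured in the apical-to-basal direction at pH 7.4.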

[6] = Half life in human liver microsomes at 2 uM; format: ADME, Microsome
Outline: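 Human liver microsomes incubated with test compound at 2 µM. Stability reported as T1/2 in min.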

[7] = Hepatitis C virus, genotype 1b, Huh-7, read-out: EC50

| Structure (SMILES) | IC50 [2] | IC50 [3] | EC50 [1, 7] | other results |
| --- | --- | --- | --- | --- |
| O=C(O)c1ccc2c(c1)nc(-c1ccoc1)n2C1CCCCC1 | 1100 nM | – | – | EC50 ([1]; huh-7): Not Active |
| CN(C)C(=O)Cn1c(-c2ccccc2)c(C2CCCCC2)c2ccc(C(=O)O)cc21 | 40 nM | > 250000 nM | 1400 nM | – |
| O=C(O)c1ccc2c(C3CCCCC3)c(-c3ccccc3)n(CC(=O)N3CCOCC3)c2c1 | 70 nM | > 250000 nM | 700 nM | – |
| O=C(O)c1ccc2c(C3CCCCC3)c(-c3ccoc3)[nH]c2c1 | 30 nM | – | 6700 nM | – |
| O=C(O)c1ccc2c(C3CCCCC3)c(-c3cc4ccccc4s3)n(CC(=O)N3CCC(N4CCCC4)CC3)c2c1 | 160 nM | > 250000 nM | 1000 nM | – |
| Cn1c(-c2ccoc2)c(C2CCCCC2)c2ccc(C(=O)N[C@@H](Cc3c[nH]c4ccc(O)cc34)c3cscn3)cc21 | 100 nM | – | 50 nM | – |
| CN(CCc1ccncc1)C(=O)Cn1c(-c2ccoc2)c(C2CCCCC2)c2ccc(C(=O)O)cc21 | 30 nM | > 250000 nM | 630 nM | – |
| O=C(O)c1ccc2c(C3CCCCC3)c(-c3ccoc3)n(CC(=O)N3CCCC3)c2c1 | 40 nM | > 250000 nM | – | – |
| CCN(Cc1ccncc1)C(=O)Cn1c(-c2ccoc2)c(C2CCCCC2)c2ccc(C(=O)O)cc21 | 40 nM | > 250000 nM | – | – |
| CCN(CC)CCN(C)C(=O)Cn1c(-c2ccoc2)c(C2CCCCC2)c2ccc(C(=O)O)cc21 | 30 nM | > 250000 nM | 460 nM | – |
| CN(C)CCCN(C)C(=O)Cn1c(-c2ccoc2)c(C2CCCCC2)c2ccc(C(=O)O)cc21 | 20 nM | > 250000 nM | 580 nM | – |
| O=C(O)c1ccc2c(C3CCCCC3)c(-c3ccco3)n(CC(=O)N3CCC(N4CCCC4)CC3)c2c1 | 30 nM | > 250000 nM | 1200 nM | – |
| Cc1cccc(C)c1Cn1c(-c2ccoc2)c(C2CCCCC2)c2ccc(C(=O)O)cc21 | > 138000 nM | – | – | – |
| O=C(O)c1ccc2c(C3CCCCC3)c(-c3cnccn3)n(CC(=O)N3CCC(N4CCCC4)CC3)c2c1 | 60 nM | > 250000 nM | 10000 nM | – |
| O=C(O)c1ccc2c(C3CCCCC3)c(-c3ccoc3)n(CC(=O)N3CCC(N4CCCCC4)CC3)c2c1 | 30 nM | > 250000 nM | 780 nM | – |
| O=C(O)c1ccc2c(C3CCCCC3)c(-c3ccsc3)n(CC(=O)N3CCC(N4CCCC4)CC3)c2c1 | 30 nM | > 250000 nM | 1000 nM | – |
| O=C(O)c1ccc2c(C3CCCCC3)c(-c3ccoc3)n(Cc3ccccc3)c2c1 | 250 nM | – | – | – |
| O=C(O)c1ccc2c(C3CCCCC3)c(-c3ccoc3)n(CC(=O)N3CCN(CCO)CC3)c2c1 | 20 nM | > 250000 nM | 1300 nM | – |
| CN1CCCN(C(=O)Cn2c(-c3ccoc3)c(C3CCCCC3)c3ccc(C(=O)O)cc32)CC1 | 20 nM | > 250000 nM | 330 nM | – |
| O=C(O)c1ccc2c(C3CCCCC3)c(-c3ccoc3)n(CC(=O)N3CCC(CCO)CC3)c2c1 | 70 nM | > 250000 nM | 1300 nM | – |
| Cc1ccccc1Cn1c(-c2ccoc2)c(C2CCCCC2)c2ccc(C(=O)O)cc21 | 290 nM | – | – | – |
| CN(C)C(=O)Cn1c(-c2cccs2)c(C2CCCCC2)c2ccc(C(=O)O)cc21 | 20 nM | > 250000 nM | 600 nM | – |

| Structure (SMILES) | IC50 [2] | IC50 [3] | EC50 [1, 7] | other results |
| --- | --- | --- | --- | --- |
| COCCN(C)C(=O)Cn1c(-c2ccoc2)c(C2CCCCC2)c2ccc(C(=O)O)cc21 | 50 nM | > 250000 nM | 1300 nM | – |
| O=C(O)c1ccc2c(C3CCCCC3)c(-c3ccccn3)n(CC(=O)N3CCOCC3)c2c1 | – | > 250000 nM | – | – |
| O=C(O)c1ccc2c(C3CCCCC3)c(-c3cnccn3)n(CC(=O)N3CCOCC3)c2c1 | 100 nM | > 250000 nM | – | – |
| O=C(O)c1ccc(Cn2c(-c3ccoc3)c(C3CCCCC3)c3ccc(C(=O)O)cc32)cc1 | 40 nM | – | – | – |
| O=C(O)c1ccc2c(C3CCCCC3)c(-c3ccoc3)n(CCO)c2c1 | 100 nM | – | > 10000 nM | – |
| O=C(O)c1ccc2c(C3CCCCC3)c(-c3cc4ccccc4s3)n(CC(=O)N3CCOCC3)c2c1 | 160 nM | > 250000 nM | 1100 nM | – |
| CCn1c(-c2ccoc2)c(C2CCCCC2)c2ccc(C(=O)O)cc21 | 70 nM | – | > 10000 nM | – |
| C=CCn1c(-c2ccoc2)c(C2CCCCC2)c2ccc(C(=O)O)cc21 | 80 nM | – | > 10000 nM | – |
| CNC(=O)Cn1c(-c2ccoc2)c(C2CCCCC2)c2ccc(C(=O)O)cc21 | 50 nM | > 250000 nM | 2000 nM | – |
| CN(C(=O)Cn1c(-c2ccoc2)c(C2CCCCC2)c2ccc(C(=O)O)cc21)C1CCCCC1 | 110 nM | > 250000 nM | – | – |
| CC(C)N(C(=O)Cn1c(-c2ccoc2)c(C2CCCCC2)c2ccc(C(=O)O)cc21)C(C)C | 70 nM | > 250000 nM | 2300 nM | – |
| O=C(O)c1cccc(Cn2c(-c3ccoc3)c(C3CCCCC3)c3ccc(C(=O)O)cc32)c1 | 70 nM | – | – | – |
| CCOC(=O)Cn1c(-c2ccoc2)c(C2CCCCC2)c2ccc(C(=O)O)cc21 | 90 nM | – | 8500 nM | – |
| CN1CCN(C(=O)Cn2c(-c3ccoc3)c(C3CCCCC3)c3ccc(C(=O)O)cc32)CC1 | 40 nM | > 250000 nM | 450 nM | solubility thermodynamic at 24 h [4]: 7 µg/mL (≈ 15.6 µM); Papp A→B [5]: 1.7 ×10⁻⁶ cm/s; half-life at 2 µM [6]: 1.17 h |
| O=C(O)c1ccc2c(C3CCCCC3)c(-c3cccs3)n(CC(=O)N3CCOCC3)c2c1 | 30 nM | > 250000 nM | 600 nM | – |
| O=C(O)CCn1c(-c2ccoc2)c(C2CCCCC2)c2ccc(C(=O)O)cc21 | 210 nM | – | – | – |
| CC(C)NC(=O)Cn1c(-c2ccoc2)c(C2CCCCC2)c2ccc(C(=O)O)cc21 | 50 nM | > 250000 nM | – | – |
| O=C(Cn1c(-c2ccoc2)c(C2CCCCC2)c2ccc(C(=O)O)cc21)NCC1CCCCC1 | 120 nM | > 250000 nM | – | – |
| O=C(Cn1c(-c2ccoc2)c(C2CCCCC2)c2ccc(C(=O)O)cc21)NCc1ccccc1 | 60 nM | > 250000 nM | – | – |
| CN(C)C(=O)Cn1c(-c2cc3ccccc3s2)c(C2CCCCC2)c2ccc(C(=O)O)cc21 | 210 nM | > 250000 nM | 2500 nM | – |
| O=C(O)c1ccc2c(C3CCCCC3)c(-c3ccco3)n(CC(=O)N3CCOCC3)c2c1 | 40 nM | > 250000 nM | 1000 nM | – |
| O=C(O)c1ccc2c(C3CCCCC3)c(-c3ccsc3)n(CC(=O)N3CCOCC3)c2c1 | 40 nM | > 250000 nM | 330 nM | – |

| Structure (SMILES) | IC50 [2] | IC50 [3] | EC50 [1, 7] | other results |
| --- | --- | --- | --- | --- |
| O=C(O)c1ccc2c(C3CCCCC3)c(-c3ccoc3)n(CC(=O)N3CCCCC3)c2c1 | 40 nM | > 250000 nM | 820 nM | – |
| O=C(O)Cn1c(-c2ccoc2)c(C2CCCCC2)c2ccc(C(=O)O)cc21 | 60 nM | – | – | – |
| CN(C)C(=O)Cn1c(-c2ccco2)c(C2CCCCC2)c2ccc(C(=O)O)cc21 | 40 nM | > 250000 nM | 1500 nM | – |
| O=C(O)c1ccc2c(C3CCCCC3)c(-c3ccccn3)n(CC(=O)N3CCC(N4CCCC4)CC3)c2c1 | – | > 250000 nM | – | – |
| CN(C)C(=O)Cn1c(-c2ccsc2)c(C2CCCCC2)c2ccc(C(=O)O)cc21 | 40 nM | > 250000 nM | 640 nM | – |
| O=C(O)c1ccc2c(C3CCCCC3)c(-c3ccoc3)n(CC(=O)N3CCC(O)CC3)c2c1 | 20 nM | > 250000 nM | 2000 nM | – |
| CN1CCC(N(C)C(=O)Cn2c(-c3ccoc3)c(C3CCCCC3)c3ccc(C(=O)O)cc32)CC1 | 20 nM | > 250000 nM | 130 nM | solubility thermodynamic at 24 h [4]: 290 µg/mL (≈ 607 µM); Papp A→B [5]: 0.2 ×10⁻⁶ cm/s; half-life at 2 µM [6]: > 5 h |
| Nc1ccccc1Cn1c(-c2ccoc2)c(C2CCCCC2)c2ccc(C(=O)O)cc21 | 90 nM | – | 2900 nM | – |
| O=C(O)c1ccc2c(C3CCCCC3)c(-c3ccoc3)n(CC(=O)N3CCC(C(=O)O)CC3)c2c1 | 30 nM | > 250000 nM | > 94000 nM | – |
| O=C(Cn1c(-c2ccoc2)c(C2CCCCC2)c2ccc(C(=O)O)cc21)Nc1ccccc1 | 80 nM | > 250000 nM | – | – |
| CN(C)C(=O)Cn1c(-c2ccccn2)c(C2CCCCC2)c2ccc(C(=O)O)cc21 | 240 nM | > 250000 nM | 3400 nM | – |
| CN(C)C(=O)Cn1c(-c2cnccn2)c(C2CCCCC2)c2ccc(C(=O)O)cc21 | 160 nM | > 250000 nM | – | – |
| CN(C)CCN(C)C(=O)Cn1c(-c2ccoc2)c(C2CCCCC2)c2ccc(C(=O)O)cc21 | 20 nM | > 250000 nM | 440 nM | – |
| C=C(C)n1c(-c2ccoc2)c(C2CCCCC2)c2ccc(C(=O)O)cc21 | 360 nM | – | > 10000 nM | – |
| NC(=O)Cn1c(-c2ccoc2)c(C2CCCCC2)c2ccc(C(=O)O)cc21 | 40 nM | – | 2400 nM | – |
| COCCNC(=O)Cn1c(-c2ccoc2)c(C2CCCCC2)c2ccc(C(=O)O)cc21 | 50 nM | > 250000 nM | – | – |
| Nc1cccc(Cn2c(-c3ccoc3)c(C3CCCCC3)c3ccc(C(=O)O)cc32)c1 | 130 nM | – | > 8000 nM | – |
| O=C(O)c1ccc2c(C3CCCCC3)c(-c3ccoc3)n(Cc3ccccn3)c2c1 | 130 nM | – | – | – |
| CCCN(C)C(=O)Cn1c(-c2ccoc2)c(C2CCCCC2)c2ccc(C(=O)O)cc21 | 50 nM | > 250000 nM | 1700 nM | – |
| CC(C)N(C)C(=O)Cn1c(-c2ccoc2)c(C2CCCCC2)c2ccc(C(=O)O)cc21 | 30 nM | > 250000 nM | 800 nM | – |
| CC(C(=O)O)n1c(-c2ccoc2)c(C2CCCCC2)c2ccc(C(=O)O)cc21 (racemic) | 2800 nM | – | – | – |
